Data set [1] in a line: Toxicity in BALB/c mouse xenografted with human NCI-H1975 cells assessed as side effects at 5.7 mg/kg,iv administrated once per week for 3 weeks. Type of data set: organism-based. The following applies: in vivo, 504 h. The method in brief:
(§1)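 Nude BALB/c nu/nu mice received subcutaneous human tumour cells into the right flank. Dosing started at mean tumour volume of 100–120 mm3, iv once weekly for 3 weeks; the taxane arm was an equimolar control. Body weight and overt side effects were monitored. Mean ± SEM, n = 8.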
For orientation: Xenograft models place foreign cells or tissue in a host animal.

Data set [2] is described as follows: Toxicity in BALB/c mouse xenografted with human MDA-MB-231 cells assessed as side effects at 5.7 mg/kg,iv administrated once per week for 3 weeks. The following applies: in vivo, 504 h. Type of data set: organism-based. The method in brief:
as §1

Data set [3] deals with 4T1. Description: Antitumor activity against mouse 4T1 cells implanted in BALB/c mouse assessed as decrease in spleen MDSC cells at 5.7 mg/kg,iv administrated in presence of compound 5b measured after 28 days (reference value: 38%). Type of data set: functional. Also noted: scale not given: the % may be the effect or the level left. To be noted: time 28 day. The method in brief:
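Splenocytes taken from 4T1 fat-pad tumor-bearing BALB/c mice after 28 days of tumor growth with weekly iv dosing. Cells stained with anti-CD11b PE and anti-Gr-1 FITC, and the Gr-1+CD11b+ percentage scored by flow cytometry. Eight mice per treated group, five naive. Mean ± SEM.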

In data set [4] the test system is 4T1. The data set is described as follows: Antitumor activity against mouse 4T1 cells implanted in BALB/c mouse assessed as decrease in spleen MMP2 expression level at 5.7 mg/kg,iv administrated once per week for 4 weeks by western blot assay. Type of data set: functional, organism-based. In a few lines:
(§2)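 4T1 cells injected into mammary fat pads of BALB/c mice. Saline vehicle or test article given iv once weekly for 4 weeks. Spleen, lung and tumor lysates immunoblotted for MMP2/MMP9 with β-actin as loading control. Bands averaged over five mice per group, representative of two independent experiments.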
In general terms: In western blotting, separated proteins are transferred to a membrane and probed.

Data set [5] relates to 4T1. Description: Antitumor activity against mouse 4T1 cells implanted in BALB/c mouse assessed as increase in tumor NOD1 expression level at 5.7 mg/kg,iv administrated once per week for 4 weeks by western blot assay. Type of data set: functional, organism-based. The method in brief:
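Tumour-bearing BALB/c mice (4T1 cells into mammary fat pad) given iv saline vehicle or test agents once weekly for 4 weeks. Tumours excised and probed by western blot for MMP9, MMP2 and NOD1, β-actin as loading control. Bands averaged over five mice per group; representative of two independent experiments.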

Data set [6] relates to 4T1. Description: Antitumor activity against mouse 4T1 cells implanted in BALB/c mouse assessed as decrease in tumor MMP2 expression level at 5.7 mg/kg,iv administrated once per week for 4 weeks in presence of compound 5b by western blot assay. Type of data set: functional, organism-based. The method in brief:
as §2

Data set [7] deals with 4T1. Description: Antitumor activity against mouse 4T1 cells implanted in BALB/c mouse assessed as decrease in lung metastasis at 5.7 mg/kg,iv administrated once per week for 4 weeks in presence of compound 5b by H and E staining based assay. Type of data set: functional, organism-based. The method in brief:
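BALB/c mice bearing orthotopic mammary fat pad 4T1 tumors, dosed iv weekly for 4 weeks with saline vehicle as control. Lung sections stained with hematoxylin and eosin and examined by light microscopy at 40× for metastasis, inflammatory infiltration and alveolar wall thickening.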

A short description of data set [8]: Drug concentration in plasma of rat assessed as docetaxel concentration at 2 to 8 mg/kg,iv measured upto 24 hrs. Type of data set: ADME, organism-based. To be noted: in vivo, dose 2-8 mg/kg. The method in brief: (§3)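 Rats were given a single iv injection at 2, 4 or 8 mg/kg. Plasma parent drug and released docetaxel were followed over time. Cmax, Tmax, AUC, MRT, t1/2, CL and Vss were reported for males, females and all animals combined.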

Data set [9] is described as follows: Clearance in Beagle dog at 1 mg/kg,iv measured upto 24 hrs. Type of data set: ADME, organism-based, Canis lupus familiaris. To be noted: in vivo. The method in brief: (§4)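 Beagle dogs were given a single iv infusion at 1, 2 or 4 mg/kg. Plasma parent drug and released docetaxel were followed over time. Cmax, Tmax, AUC, MRT, t1/2, CL and Vss were reported by sex and for all dogs combined.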

Data set [10] in a line: MRT (0 to infinity) in Beagle dog at 4 mg/kg,iv measured upto 24 hrs. Type of data set: ADME, organism-based, Canis lupus familiaris. The following applies: in vivo.
The nature of data set [11]: MRT (0 to infinity) in female rat at 2 mg/kg,iv measured upto 24 hrs. Type of data set: ADME, organism-based. The following applies: in vivo.
Data set [12] is described as follows: AUC (0-t) in female Beagle dog at 1 mg/kg,iv measured upto 24 hrs. Type of data set: ADME, organism-based, Canis lupus familiaris. Also on record: dose 1 mg/kg, time < 24 hrs, route iv. The following applies: in vivo. The method in brief:
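Single iv dose: rats 2, 4 or 8 mg/kg by intravenous injection; Beagle dogs 1, 2 or 4 mg/kg by intravenous infusion. Plasma concentration–time data were analysed by sex and pooled. Reported parameters: Cmax, Tmax, AUC0−t, AUC0−∞, MRT0−∞, t1/2, CL, Vss, given as mean ± SD.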

A short description of data set [13]: Tmax in rat at 2 mg/kg,iv measured upto 24 hrs. To be noted: in vivo. Type of data set: ADME, organism-based.
The nature of data set [14]: Tmax in Beagle dog at 2 mg/kg,iv measured upto 24 hrs. To be noted: in vivo. Type of data set: ADME, organism-based, Canis lupus familiaris.
The nature of data set [15]: Cmax in female rat at 2 mg/kg,iv measured upto 24 hrs. Type of data set: ADME, organism-based. Also on record: time < 24 hrs, dose 2 mg/kg, route iv. To be noted: in vivo. In a few lines:
as §3

Data set [16] is described as follows: Cmax in female Beagle dog at 2 mg/kg,iv measured upto 24 hrs. To be noted: in vivo. Type of data set: ADME, organism-based, Canis lupus familiaris. Also noted: dose 2 mg/kg, time < 24 hrs, route iv. The method in brief:
as §4

The test system of data set [17] is 4T1. Description: Antitumor activity against mouse 4T1 cells xenografted with BALB/c mouse assessed as reduction lung metastatic nodules at 5 to 20 mg/kg,iv administrated once per week for 4 weeks. Type of data set: functional, organism-based. The following applies: dose 5-20 mg/kg. In a few lines: (§5)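 4T1 cells injected into the mammary fat pad of BALB/c mice; iv saline vehicle or 5, 10 or 20 mg/kg once weekly for 4 weeks; body weight, tumour volume, tumour weight, lung metastatic nodule count and metastasis score recorded; n = 10, mean ± SEM, ANOVA and Student's t test.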

In data set [18] the test system is 4T1. The data set is described as follows: Antitumor activity against mouse 4T1 cells xenografted with BALB/c mouse assessed as inhibition of tumor growth at 20 mg/kg,iv administrated once per week for 4 weeks. Type of data set: functional. The following applies: 4T1, 672 h. The method in brief: as §5
The test system of data set [19] is 4T1. The data set is described as follows: Antitumor activity against mouse 4T1 cells xenografted with BALB/c mouse assessed as inhibition of tumor growth at 5 mg/kg,iv administrated once per week for 4 weeks. Type of data set: functional. The following applies: 4T1, 672 h. The method in brief:
as §5

A short description of data set [20]: Toxicity in Beagle dog assessed as decrease in blood pressure at 1 to 4 mg/kg,iv. Type of data set: organism-based, Canis lupus familiaris. The following applies: in vivo, dose 1-4 mg/kg.
Data set [21] has as its target Cytochrome P450 1A2 (Homo sapiens, UniProt P05177). Description: Inhibition of CYP1A2 in human liver microsomes using probe substrate at 0.1 to 100 uM in presence of NADPH. To be noted: dose 0.1-100 µM. Type of data set: ADME, Microsome. (Liver microsomes are vesicles of endoplasmic reticulum, rich in cytochrome P450 enzymes.)
Data set [22] is described as follows: Drug metabolism in monkey hepatocytes assessed as MDA-205 metabolite formation at 20 uM incubated for 180 mins. The following applies: rhesus monkey, 3 h. Type of data set: ADME, cell-based, Macaca mulatta, Hepatocyte.
Data set [23] deals with NCI-H460. The data set is described as follows: Antiproliferative activity against human NCI-H460 cells assessed inhibition of cell growth incubated for 72 hrs by SRB assay. Type of data set: functional, cell-based. The following applies: NCI-H460, 72 h.
Data set [24] deals with NCI-H23. Description: Antiproliferative activity against human NCI-H23 cells assessed inhibition of cell growth incubated for 72 hrs by SRB assay. Type of data set: functional, cell-based. The following applies: NCI-H23, 72 h.
Data set [25] is described as follows: Toxicity in male Sprague-Dawley rat assessed as testicular atrophy at 2 to 8 mg/kg,iv measured upto 24 hrs. Type of data set: organism-based. To be noted: in vivo, dose 2-8 mg/kg.
Data set [26] has as its system 4T1. Description: Antitumor activity against mouse 4T1 cells implanted in BALB/c mouse assessed as decrease in serum TIMP-1 level at 5 mg/kg,iv administrated once per week for 4 weeks by ELISA. Type of data set: functional, organism-based. In a few lines:
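4T1 fat-pad model in BALB/c mice, iv 5–20 mg/kg once weekly for 4 weeks, with vehicle and naive groups; serum MMP9, TIMP-1, IL-6 and S100A9 measured by mouse ELISA kits.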

Calls of active or inactive are those of the source. No cut-off for these calls is given here.

As usually defined, the clearance is the volume of plasma or blood freed of the substance per unit of time. Usually MRT inf stands for a mean duration of stay, worked out from the concentration-time curve. The term AUC(0-t) denotes exposure summed from dosing to a finite time, without extrapolation to infinity. A word on the Tmax: it is the time from dosing to the highest level. As usually defined, the Cmax is the maximum level reached in the sampled fluid or tissue. A word on the inhibition in vivo: it is the percentage by which the read-out fell short of the control. For orientation: IC50 means the concentration that gives 50% inhibition.

Chain of Cytochrome P450 1A2 (P05177 whole entry): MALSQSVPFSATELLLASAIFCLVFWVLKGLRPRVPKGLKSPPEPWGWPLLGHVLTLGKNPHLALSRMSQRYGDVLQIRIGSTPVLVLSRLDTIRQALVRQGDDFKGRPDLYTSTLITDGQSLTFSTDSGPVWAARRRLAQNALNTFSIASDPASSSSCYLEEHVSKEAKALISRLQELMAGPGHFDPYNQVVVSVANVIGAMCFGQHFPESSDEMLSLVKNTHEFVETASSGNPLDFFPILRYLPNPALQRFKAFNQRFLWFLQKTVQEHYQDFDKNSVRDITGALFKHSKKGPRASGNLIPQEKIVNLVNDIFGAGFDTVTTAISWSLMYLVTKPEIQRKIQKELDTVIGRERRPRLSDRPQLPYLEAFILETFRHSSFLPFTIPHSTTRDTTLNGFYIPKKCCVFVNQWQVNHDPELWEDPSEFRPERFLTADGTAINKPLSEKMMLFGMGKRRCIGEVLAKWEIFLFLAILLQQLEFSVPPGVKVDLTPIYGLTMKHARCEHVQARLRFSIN

Regarding `CC(=O)O[C@@]12CO[C@@H]1C[C@H](O)[C@@]1(C)C(=O)[C@H](O)C3=C(C)[C@@H](OC(=O)[C@H](O)[C@@H](NC(=O)OC(C)(C)C)c4ccccc4)C[C@@](O)([C@@H](OC(=O)c4ccccc4)[C@H]21)C3(C)C` [DOCETAXEL ANHYDROUS], the Activity entry is given as “Non-Toxic” in data set [1], “Non-Toxic” in [2] and 32.1% in [3]. Moreover, the result in data set [4], in [5] and in data set [6] was inactive. Further, in data set [7], the outcome was Active.

As to `CC(=O)O[C@@]12CO[C@@H]1C[C@H](O)[C@@]1(C)C(=O)[C@H](O)C3=C(C)[C@@H](OC(=O)[C@H](OC(=O)CCC(=O)NCCCC[C@H](NC(=O)CC[C@@H](NC(=O)[C@H](C)NC(=O)/C=C/c4ccc(F)cc4Cl)C(N)=O)C(=O)O)[C@@H](NC(=O)OC(C)(C)C)c4ccccc4)C[C@@](O)([C@@H](OC(=O)c4ccccc4)[C@H]21)C3(C)C`, the Drug uptake in [8] amounted to 0.79%. The compound also yielded a clearance in data set [9] of 11.5 mL/min/kg. Besides, the values for the MRT inf in data set [10] and in data set [11] were 20.3 min and 8.64 min, respectively. Further, in [12], the AUC(0-t) at 24 h was 1590 ng·h/mL. The Tmax came out at 4.98 min in data set [13] and 30 min in [14]. The Cmax stood at 14600 ng/mL in data set [15] and 14700 ng/mL in [16]. The result in [17] and in data set [26] was Active. In addition, the inhibition in vivo at 20 mg/kg in data set [18] worked out at 57.2%. Also, the inhibition in vivo at 5 mg/kg in [19] stood at 12%. Moreover, the Activity result in data set [20] and in [25] was “Toxic” throughout. In addition, the “inhibition (INH)” value in data set [21] is on record as “Not Active”. Besides, in data set [22], the Drug metabolism result is recorded as “Metabolite_Detected”. Also, the IC50 in data set [23] and in [24] was 16.3 nM in each case.

For the origin of these results see ChEMBL document CHEMBL5252546, “Salutaxel, a Conjugate of Docetaxel and a Muramyl Dipeptide (MDP) Analogue, Acts as Multifunctional Prodrug That Inhibits Tumor Growth and Metastasis” (J Med Chem, 2018).
